{"source": "ChEMBL document CHEMBL1153830", "about": "“Treatment of a clinically relevant plant-pathogenic fungus with an agricultural azole causes cross-resistance to medical azoles and potentiates caspofungin efficacy” (2007)", "key": {"[1]": {"test_system": "Colletotrichum graminicola", "experiment": "Fungicidal activity against tebuconazole-nonadapted wild type Colletotrichum graminicola CgM2 infected in excised human skin assessed as inhibition of invasive colonized hyphal growth at epidermis at ED90 after 4 days by Uvitex-2B staining-based fluorescence microscopy", "format": "functional, organism-based", "outline": "(§1)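 Excised human skin from reduction mammoplasty, all pieces from one donor, cut to 20 mm discs. Each disc got 15–20 prick wounds and 100 μl of 10^6 conidia/ml. Discs sat in a Franz diffusion cell at 32°C over isotonic NaCl for up to 4 days. Drug was applied at ED50, ED90 or 2× ED90, three pieces per condition. Biopsies were cryosectioned and Uvitex 2B-stained; hyphal area per section was measured by fluorescence.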"}, "[2]": {"test_system": "Colletotrichum graminicola", "experiment": "Fungicidal activity against tebuconazole-adapted wild type Colletotrichum graminicola CgM2 infected in excised human skin assessed as inhibition of invasive colonized hyphal growth at hypodermis at ED90 after 4 days by Uvitex-2B staining-based fluorescence microscopy", "format": "functional, organism-based", "outline": "as §1"}, "[3]": {"test_system": "Colletotrichum graminicola", "experiment": "Fungicidal activity against tebuconazole-nonadapted wild type Colletotrichum graminicola CgM2 assessed as deffects in cell wall rigidity at hyphal apex at 0.25 ug/ml after 3 days by differential interference contrast microscopy", "format": "functional, organism-based", "outline": "(§2)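 Mycelia were grown 3 days in liquid complete medium with caspofungin at 0–5 μg/ml. Cell wall rigidity and hyphal swelling were judged by Nomarski (DIC) light microscopy.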"}, "[4]": {"test_system": "Colletotrichum graminicola", "experiment": "Fungicidal activity against tebuconazole-adapted wild type Colletotrichum graminicola CgM2 assessed as increase in metabolically inactive hyphal count at 2.5 ug/ml after 3 days by FUN1 staining-based fluorescence microscopy", "format": "functional, organism-based", "outline": "(§3)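 Mycelia were grown 3 days in liquid complete medium with drug at 0–5 μg/ml. Staining used 50 μM FUN-1 in 2% glucose and 10 mM HEPES (pH 7.2), 1 h at 27°C. Viability was scored by epifluorescence microscopy with a GFP-LP filter. Negative controls were killed with 70% ethanol for 30 min before staining.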"}, "[5]": {"test_system": "Colletotrichum graminicola", "experiment": "Fungicidal activity against tebuconazole-adapted wild type Colletotrichum graminicola CgM2 assessed as deffects in cell wall rigidity at 2.5 ug/ml after 3 days by differential interference contrast microscopy", "format": "functional, organism-based", "outline": "as §2"}, "[6]": {"test_system": "Colletotrichum graminicola", "experiment": "Fungicidal activity against tebuconazole-adapted wild type Colletotrichum graminicola CgM2 infected in excised human skin assessed as inhibition of invasive colonized hyphal growth at epidermis at ED90 after 4 days by Uvitex-2B staining-based fluorescence microscopy", "format": "functional, organism-based", "outline": "as §1"}, "[7]": {"test_system": "Colletotrichum graminicola", "experiment": "Fungicidal activity against tebuconazole-adapted wild type Colletotrichum graminicola CgM2 assessed as inhibition of radial growth rate at 23 degC in darkness", "format": "functional", "outline": "(§4)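 Radial growth on solid complete medium, 23°C, darkness. Colony diameters were read at 3 and 6 days after inoculation and compared with drug-free control plates. Azoles and picoxystrobin were dissolved in 12% (wt/vol) Cremophor EL and tested at 0–2.5 μg/ml. Caspofungin, amphotericin B and nystatin were dissolved in water and tested from 0.00025 μg/ml; caspofungin plates used sucrose (10 mg/ml) in place of glucose.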"}, "[8]": {"test_system": "Colletotrichum graminicola", "experiment": "Fungicidal activity against tebuconazole-nonadapted wild type Colletotrichum graminicola CgM2 assessed as cell death at 2.5 ug/ml after 3 days by FUN1 staining-based fluorescence microscopy", "format": "functional, organism-based", "outline": "as §3"}, "[9]": {"test_system": "Colletotrichum graminicola", "experiment": "Fungicidal activity against tebuconazole-nonadapted wild type Colletotrichum graminicola CgM2 assessed as deffects in cell wall rigidity at 2.5 ug/ml after 3 days by differential interference contrast microscopy", "format": "functional, organism-based", "outline": "as §2"}, "[10]": {"test_system": "Colletotrichum graminicola", "experiment": "Fungicidal activity against tebuconazole-nonadapted wild type Colletotrichum graminicola CgM2 infected in excised human skin assessed as inhibition of invasive colonized hyphal growth at epidermis at twofold ED90 after 4 days by Uvitex-2B staining-based fluorescence microscopy", "format": "functional, organism-based", "outline": "as §1"}, "[11]": {"test_system": "Colletotrichum graminicola", "experiment": "Fungicidal activity against tebuconazole-adapted wild type Colletotrichum graminicola CgM2 assessed as cell wall rigidity deffect-related increase in apical cell diameter at 0.025 ug/ml after 3 days by differential interference contrast microscopy", "format": "functional, organism-based", "outline": "as §2"}, "[12]": {"test_system": "Colletotrichum graminicola", "experiment": "Fungicidal activity against tebuconazole-nonadapted wild type Colletotrichum graminicola CgM2 assessed as metabolically inactive hyphae at 0.025 ug/ml after 3 days by FUN1 staining-based fluorescence microscopy", "format": "functional, organism-based", "outline": "as §3"}, "[13]": {"test_system": "Colletotrichum graminicola", "experiment": "Fungicidal activity against tebuconazole-nonadapted wild type Colletotrichum graminicola CgM2 assessed as metabolically inactive hyphae at 0.25 ug/ml after 3 days by FUN1 staining-based fluorescence microscopy", "format": "functional, organism-based", "outline": "as §3"}, "[14]": {"test_system": "Colletotrichum graminicola", "experiment": "Fungicidal activity against tebuconazole-nonadapted wild type Colletotrichum graminicola CgM2 assessed as inhibition of radial growth rate at 23 degC in darkness", "format": "functional", "outline": "as §4"}, "[15]": {"test_system": "Colletotrichum graminicola", "experiment": "Fungicidal activity against tebuconazole-nonadapted wild type Colletotrichum graminicola CgM2 infected in excised human skin assessed as inhibition of invasive colonized hyphal growth at dermis at ED50 after 4 days by Uvitex-2B staining-based fluorescence microscopy", "format": "functional, organism-based", "outline": "as §1"}, "[16]": {"test_system": "Colletotrichum graminicola", "experiment": "Fungicidal activity against tebuconazole-adapted wild type Colletotrichum graminicola CgM2 infected in excised human skin assessed as inhibition of invasive colonized hyphal growth at dermis at ED90 after 4 days by Uvitex-2B staining-based fluorescence microscopy", "format": "functional, organism-based", "outline": "as §1"}, "[17]": {"test_system": "Colletotrichum graminicola", "experiment": "Fungicidal activity against tebuconazole-adapted wild type Colletotrichum graminicola CgM2 assessed as cell wall rigidity deffect-related cell wall swelling at 0.25 ug/ml after 3 days by differential interference contrast microscopy", "format": "functional, organism-based", "outline": "as §2"}, "[18]": {"test_system": "Colletotrichum graminicola", "experiment": "Fungicidal activity against tebuconazole-nonadapted wild type Colletotrichum graminicola CgM2 assessed as deffects in cell wall rigidity at 0.25 ug/ml after 3 days by differential interference contrast microscopy", "format": "functional, organism-based", "outline": "as §2"}, "[19]": {"test_system": "Colletotrichum graminicola", "experiment": "Fungicidal activity against tebuconazole-adapted wild type Colletotrichum graminicola CgM2 assessed as metabolically inactive hyphae at 0.025 ug/ml after 3 days by FUN1 staining-based fluorescence microscopy", "format": "functional, organism-based", "outline": "as §3"}, "[20]": {"test_system": "Colletotrichum graminicola", "experiment": "Fungicidal activity against tebuconazole-nonadapted wild type Colletotrichum graminicola CgM2 infected in excised human skin assessed as inhibition of invasive colonized hyphal growth at epidermis at ED50 after 4 days by Uvitex-2B staining-based fluorescence microscopy", "format": "functional, organism-based", "outline": "as §1"}, "[21]": {"test_system": "Colletotrichum graminicola", "experiment": "Fungicidal activity against tebuconazole-nonadapted wild type Colletotrichum graminicola CgM2 infected in excised human skin assessed as inhibition of invasive colonized hyphal growth at dermis at ED90 after 4 days by Uvitex-2B staining-based fluorescence microscopy", "format": "functional, organism-based", "outline": "as §1"}, "[22]": {"test_system": "Colletotrichum graminicola", "experiment": "Fungicidal activity against tebuconazole-nonadapted wild type Colletotrichum graminicola CgM2 assessed as deffects in cell wall rigidity at 0.025 ug/ml after 3 days by differential interference contrast microscopy", "format": "functional, organism-based", "outline": "as §2"}, "[23]": {"test_system": "Colletotrichum graminicola", "experiment": "Fungicidal activity against tebuconazole-adapted wild type Colletotrichum graminicola CgM2 assessed as cell death at 0.25 ug/ml after 3 days by FUN1 staining-based fluorescence microscopy", "format": "functional, organism-based", "outline": "as §3"}, "[24]": {"conditions": "Colletotrichum graminicola, CgM2, read-out: ED50 (the source's name)"}}, "note": "The source made the active and inactive calls. The calls are words filed in the database; no cut-off is given here."}
{"compound": "CC[C@H](C)C[C@H](C)CCCCCCCCC(=O)N[C@H]1C[C@@H](O)[C@@H](NCCN)NC(=O)[C@@H]2[C@@H](O)CCN2C(=O)[C@H]([C@H](O)CCN)NC(=O)[C@H]([C@H](O)[C@@H](O)c2ccc(O)cc2)NC(=O)[C@@H]2C[C@@H](O)CN2C(=O)[C@H]([C@@H](C)O)NC1=O", "note": "[CASPOFUNGIN]", "values": [{"measurement": "Activity", "setting": "[1]", "result": "inactive"}, {"measurement": "Activity", "setting": "[2]", "result": "Active"}, {"measurement": "Activity", "setting": "[3]", "result": "Active"}, {"measurement": "Activity", "setting": "[4]", "result": "Active"}, {"measurement": "Activity", "setting": "[5]", "result": "inactive"}, {"measurement": "Activity", "setting": "[6]", "result": "Active"}, {"measurement": "ED90", "setting": "[7]", "result": 0.77, "unit": "µg/mL"}, {"measurement": "EC50", "setting": "[7]; [24]", "result": 0.006, "unit": "µg/mL"}, {"measurement": "Activity", "setting": "[8]", "result": "Active"}, {"measurement": "Activity", "setting": "[9]", "result": "Active"}, {"measurement": "Activity", "setting": "[10]", "result": "inactive"}, {"measurement": "Activity", "setting": "[11]", "result": "Active"}, {"measurement": "Activity", "setting": "[12]", "result": "inactive"}, {"measurement": "Activity", "setting": "[13]", "result": "Active"}, {"measurement": "ED90", "setting": "[14]", "result": 1.281, "unit": "µg/mL"}, {"measurement": "EC50", "setting": "[14]; [24]", "result": 0.032, "unit": "µg/mL"}, {"measurement": "Activity", "setting": "[15]", "result": "inactive"}, {"measurement": "Activity", "setting": "[16]", "result": "Active"}, {"measurement": "Activity", "setting": "[17]", "result": "Active"}, {"measurement": "Activity", "setting": "[18]", "result": "Active"}, {"measurement": "Activity", "setting": "[19]", "result": "Active"}, {"measurement": "Activity", "setting": "[20]", "result": "inactive"}, {"measurement": "Activity", "setting": "[21]", "result": "inactive"}, {"measurement": "Activity", "setting": "[22]", "result": "inactive"}, {"measurement": "Activity", "setting": "[23]", "result": "Active"}]}
